Results on six compounds are retold here after ChEMBL document CHEMBL5357024, “MDM2 Antagonist Idasanutlin Reduces HDAC1/2 Abundance and Corepressor Partners but Not HDAC3” (ACS Med Chem Lett, 2024).

The structures appear in SMILES notation. The source made the active and inactive calls. No cut-off for these calls is given here.

In assay [1] the target is T1, E3 ubiquitin-protein ligase Mdm2/Histone deacetylase 2 (Homo sapiens) (UniProt Q00987+Q92769). The assay is described as follows: PROTAC activity at MDM2/HDAC2 in human HCT-116 cells assessed as decrease in HDAC2 abundance by measuring remaining activity at 10 uM measured after 24 hrs by Western blot analysis (reference value: 100%). The format is cell-based. The gist of the method:
(§1)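 HCT116 cells seeded in six-well plates for 24 h, then exposed 24 h to compound (0.01–10 μM) or DMSO in fresh medium. Lysis in Tris-HCl/NaCl/NP-40/Triton X-100 with protease inhibitor. Bradford-normalised 30 μg protein per lane. Quantitative Western blot used specific HDAC1, HDAC2, HDAC3, LSD1 or Sin3a antibodies with IRDye secondaries. Abundance compared with DMSO, n = 2 replicates.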

Assay [2] deals with T2, E3 ubiquitin-protein ligase Mdm2/Histone deacetylase 1 (Homo sapiens) (UniProt Q00987+Q13547). Briefly: PROTAC activity at MDM2/HDAC1 in human HCT-116 cells assessed as decrease in HDAC1 abundance by measuring remaining activity at 0.1 uM measured after 24 hrs by Western blot analysis (reference value: 100%). The format is cell-based. A digest of the protocol:
as §1

For assay [3], the target named is T2, E3 ubiquitin-protein ligase Mdm2/Histone deacetylase 1 (Homo sapiens). Briefly: PROTAC activity at MDM2/HDAC1 in human HCT-116 cells assessed as decrease in HDAC1 abundance by measuring remaining activity at 1 uM measured after 24 hrs by Western blot analysis (reference value: 100%). The format is cell-based. The gist of the method: as §1
Assay [4] concerns the target T3, E3 ubiquitin-protein ligase Mdm2/Histone deacetylase 3 (Homo sapiens) (UniProt Q00987+O15379). Briefly: PROTAC activity at MDM2/HDAC3 in human HCT-116 cells assessed as reduction in HDAC3 abundance by measuring remaining activity at 10 uM measured after 24 hrs by Western blot analysis (reference value: 100%). The format is cell-based. The gist of the method:
(§2)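 HCT116 cells in DMEM with 10% FBS and glutamine/penicillin/streptomycin at 37 °C, 5% CO2. Seeded 4 × 10^5 cells/well, after 24 h treated 24 h with DMSO or compound in fresh medium. Lysed in Tris-HCl/NaCl/NP-40/Triton X-100 buffer with protease inhibitor, Bradford-quantified, 30 μg protein per lane. Quantitative Western blot with specific HDAC1/2/3 antibodies, IRDye secondaries, infrared imaging, versus DMSO. n = 2 replicates.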

Assay [5] has as its target T3, E3 ubiquitin-protein ligase Mdm2/Histone deacetylase 3 (Homo sapiens). Briefly: PROTAC activity at MDM2/HDAC3 in human HCT-116 cells assessed as reduction in HDAC3 abundance by measuring remaining activity at 1 uM measured after 24 hrs by Western blot analysis (reference value: 100%). The format is cell-based. The gist of the method:
as §2

In assay [6] the test system is HCT-116. Briefly: Effect on histone H3 lysine K56 acetylation in human HCT-116 cells assessed as increase in H3K56ac level at 0.1 to 10 uM by Western blot analysis. The format is functional, cell-based. The conditions noted are these: dose 0.1-10 µM. A digest of the protocol:
(§3)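 HCT116 cells (DMEM, 10% FBS, glutamine/pen/strep, 37 °C, 5% CO2) seeded 24 h, then treated with DMSO or compound in fresh medium. Pellets after lysis were acid-extracted with 0.4 N H2SO4 at 4 °C overnight. Acid histone extract run on 4–12% bis-Tris gels, transferred to nitrocellulose and probed for H3K56ac. IRDye secondaries with infrared imaging.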

The target in assay [7] is T3, E3 ubiquitin-protein ligase Mdm2/Histone deacetylase 3 (Homo sapiens). The assay is described as follows: PROTAC activity at MDM2/HDAC3 in human HCT-116 cells assessed as reduction in HDAC3 abundance by measuring remaining activity at 0.1 uM measured after 24 hrs by Western blot analysis (reference value: 100%). Type of assay: cell-based. A digest of the protocol:
as §2

Assay [8] has as its target T1, E3 ubiquitin-protein ligase Mdm2/Histone deacetylase 2 (Homo sapiens). The assay is described as follows: PROTAC activity at MDM2/HDAC2 in human HCT-116 cells assessed as decrease in HDAC2 abundance by measuring remaining activity at 0.1 uM measured after 24 hrs by Western blot analysis (reference value: 100%). Type of assay: cell-based. The gist of the method: as §1

The target of assay [9] is T2, E3 ubiquitin-protein ligase Mdm2/Histone deacetylase 1 (Homo sapiens). Briefly: PROTAC activity at MDM2/HDAC1 in human HCT-116 cells assessed as decrease in HDAC1 abundance by measuring remaining activity at 10 uM measured after 24 hrs by Western blot analysis (reference value: 100%). The format is cell-based. The gist of the method:
as §1

Assay [10] concerns the target T1, E3 ubiquitin-protein ligase Mdm2/Histone deacetylase 2 (Homo sapiens). The assay is described as follows: PROTAC activity at MDM2/HDAC2 in human HCT-116 cells assessed as decrease in HDAC2 abundance by measuring remaining activity at 1 uM measured after 24 hrs by Western blot analysis (reference value: 100%). The format is cell-based. The gist of the method:
as §1

In assay [11] the target is von Hippel-Lindau disease tumor suppressor/Histone deacetylase 3 (Homo sapiens) (UniProt O15379+P40337). The assay is described as follows: PROTAC activity at VHL/HDAC3 in human HCT-116 cells assessed as reduction in HDAC3 abundance by measuring remaining activity at 10 uM measured after 24 hrs by Western blot analysis (reference value: 100%). The format is cell-based. A digest of the protocol: as §2

The target in assay [12] is Lysine-specific histone demethylase 1A (Homo sapiens) (UniProt O60341). Briefly: Induction of LSD1 degradation in human HCT-116 cells assessed as reduction in LSD1 abundance by measuring remaining activity at 10 uM measured after 24 hrs by Western blot analysis (reference value: 100%). Type of assay: cell-based. A digest of the protocol: as §1
Assay [13] concerns the target von Hippel-Lindau disease tumor suppressor/Histone deacetylase 1 (Homo sapiens) (UniProt Q13547+P40337). Briefly: PROTAC activity at VHL/HDAC1 in human HCT-116 cells assessed as decrease in HDAC1 abundance by measuring remaining activity at 10 uM measured after 24 hrs by Western blot analysis (reference value: 100%). Type of assay: cell-based. A digest of the protocol: as §2

In assay [14] the target is von Hippel-Lindau disease tumor suppressor/Histone deacetylase 2 (Homo sapiens) (UniProt Q92769+P40337). The assay is described as follows: PROTAC activity at VHL/HDAC2 in human HCT-116 cells assessed as decrease in HDAC2 abundance by measuring remaining activity at 10 uM measured after 24 hrs by Western blot analysis (reference value: 100%). Type of assay: cell-based. A digest of the protocol:
as §2

Assay [15] has as its system HCT-116. Briefly: Effect on histone H3 lysine K56 acetylation in human HCT-116 cells assessed as increase in H3K56ac level at 10 uM by Western blot analysis. The format is functional, cell-based. The gist of the method:
as §3

Assay [16] concerns the target T4, Paired amphipathic helix protein Sin3a (Homo sapiens) (UniProt Q96ST3).
T4 sequence (whole entry): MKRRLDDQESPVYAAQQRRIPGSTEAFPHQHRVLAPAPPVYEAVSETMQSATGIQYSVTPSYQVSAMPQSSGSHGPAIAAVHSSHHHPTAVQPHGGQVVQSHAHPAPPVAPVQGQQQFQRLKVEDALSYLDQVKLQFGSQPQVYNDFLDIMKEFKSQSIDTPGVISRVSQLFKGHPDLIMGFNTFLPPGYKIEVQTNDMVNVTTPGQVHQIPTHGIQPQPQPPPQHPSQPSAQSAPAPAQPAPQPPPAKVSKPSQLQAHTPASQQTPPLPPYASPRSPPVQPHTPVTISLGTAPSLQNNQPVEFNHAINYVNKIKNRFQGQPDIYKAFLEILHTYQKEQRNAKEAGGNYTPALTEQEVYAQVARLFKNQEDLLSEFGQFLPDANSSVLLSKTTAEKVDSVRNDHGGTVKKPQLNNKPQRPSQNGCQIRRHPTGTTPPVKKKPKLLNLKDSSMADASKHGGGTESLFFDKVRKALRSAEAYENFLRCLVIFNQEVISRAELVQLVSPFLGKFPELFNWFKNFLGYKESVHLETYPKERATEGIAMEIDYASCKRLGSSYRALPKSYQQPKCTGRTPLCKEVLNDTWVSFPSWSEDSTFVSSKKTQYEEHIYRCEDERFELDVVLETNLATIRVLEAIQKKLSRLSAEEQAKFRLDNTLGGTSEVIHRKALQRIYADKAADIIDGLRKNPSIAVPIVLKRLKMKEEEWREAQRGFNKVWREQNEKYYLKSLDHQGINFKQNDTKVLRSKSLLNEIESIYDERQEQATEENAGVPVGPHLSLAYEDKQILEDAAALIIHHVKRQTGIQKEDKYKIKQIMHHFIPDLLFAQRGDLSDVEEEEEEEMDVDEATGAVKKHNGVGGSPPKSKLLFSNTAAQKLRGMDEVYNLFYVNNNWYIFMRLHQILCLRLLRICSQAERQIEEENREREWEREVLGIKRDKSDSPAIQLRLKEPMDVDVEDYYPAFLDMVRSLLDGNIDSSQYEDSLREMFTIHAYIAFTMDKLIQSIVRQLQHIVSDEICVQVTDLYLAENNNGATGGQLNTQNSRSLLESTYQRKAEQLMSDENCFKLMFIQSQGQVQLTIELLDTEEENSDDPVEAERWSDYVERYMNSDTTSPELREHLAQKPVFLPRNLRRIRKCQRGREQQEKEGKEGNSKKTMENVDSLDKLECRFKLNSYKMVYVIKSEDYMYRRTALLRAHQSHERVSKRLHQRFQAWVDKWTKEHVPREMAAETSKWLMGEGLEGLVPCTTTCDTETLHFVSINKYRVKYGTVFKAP
The assay is described as follows: Induction of SIN3A degradation in human HCT-116 cells assessed as reduction in SIN3A abundance by measuring remaining activity at 10 uM measured after 24 hrs by Western blot analysis (reference value: 100%). The format is cell-based. A digest of the protocol: as §1

The target of assay [17] is Histone deacetylase 3 (Homo sapiens) (UniProt O15379). The assay is described as follows: Induction of HDAC3 degradation in human HCT-116 cells assessed as reduction in HDAC3 abundance by measuring remaining activity at 1 uM measured after 24 hrs by Western blot analysis. Type of assay: cell-based. A digest of the protocol: as §1
The target is the same in assay [18]. The assay is described as follows: Induction of HDAC3 degradation in human HCT-116 cells assessed as reduction in HDAC3 abundance by measuring remaining activity at 10 uM measured after 24 hrs by Western blot analysis. The format is cell-based. The gist of the method: as §1
Assay [19] is described as follows: Inhibition of LSD1-CoREST-HDAC (unknown origin) by AMC-fluorescence assay. On the set-up: species or system Homo sapiens.

Histone deacetylase 3 (Homo sapiens), sequence (O15379 whole entry): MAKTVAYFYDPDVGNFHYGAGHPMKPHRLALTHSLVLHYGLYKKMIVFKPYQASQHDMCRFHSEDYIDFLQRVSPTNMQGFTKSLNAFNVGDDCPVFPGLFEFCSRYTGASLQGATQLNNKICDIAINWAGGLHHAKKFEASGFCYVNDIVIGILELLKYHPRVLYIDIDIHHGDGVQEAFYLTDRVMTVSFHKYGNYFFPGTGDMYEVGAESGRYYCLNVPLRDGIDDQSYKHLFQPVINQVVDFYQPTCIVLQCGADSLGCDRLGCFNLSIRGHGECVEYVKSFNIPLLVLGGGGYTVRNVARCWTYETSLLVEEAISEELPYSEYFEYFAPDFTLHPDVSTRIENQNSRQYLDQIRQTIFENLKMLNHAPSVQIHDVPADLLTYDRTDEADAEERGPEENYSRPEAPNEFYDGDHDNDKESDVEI
T3 sequence (O15379 whole entry, looked up): as the sequence (O15379 whole entry) above
T3 sequence (Q00987 whole entry, looked up): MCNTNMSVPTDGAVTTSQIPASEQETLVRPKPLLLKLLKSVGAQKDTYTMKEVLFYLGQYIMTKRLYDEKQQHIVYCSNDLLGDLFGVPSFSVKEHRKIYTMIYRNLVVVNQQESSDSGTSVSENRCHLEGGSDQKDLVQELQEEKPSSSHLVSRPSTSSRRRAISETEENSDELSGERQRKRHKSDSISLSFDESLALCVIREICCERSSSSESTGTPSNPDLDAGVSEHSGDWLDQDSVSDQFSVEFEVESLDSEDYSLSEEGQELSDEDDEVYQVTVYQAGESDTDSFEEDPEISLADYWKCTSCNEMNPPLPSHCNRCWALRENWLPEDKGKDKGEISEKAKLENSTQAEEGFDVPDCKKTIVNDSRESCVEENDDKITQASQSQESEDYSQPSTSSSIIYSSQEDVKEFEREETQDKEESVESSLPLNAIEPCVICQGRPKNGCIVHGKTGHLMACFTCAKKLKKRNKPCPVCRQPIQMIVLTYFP
T1 sequence (Q00987 whole entry, looked up): as above
T1 sequence (Q92769 whole entry, looked up): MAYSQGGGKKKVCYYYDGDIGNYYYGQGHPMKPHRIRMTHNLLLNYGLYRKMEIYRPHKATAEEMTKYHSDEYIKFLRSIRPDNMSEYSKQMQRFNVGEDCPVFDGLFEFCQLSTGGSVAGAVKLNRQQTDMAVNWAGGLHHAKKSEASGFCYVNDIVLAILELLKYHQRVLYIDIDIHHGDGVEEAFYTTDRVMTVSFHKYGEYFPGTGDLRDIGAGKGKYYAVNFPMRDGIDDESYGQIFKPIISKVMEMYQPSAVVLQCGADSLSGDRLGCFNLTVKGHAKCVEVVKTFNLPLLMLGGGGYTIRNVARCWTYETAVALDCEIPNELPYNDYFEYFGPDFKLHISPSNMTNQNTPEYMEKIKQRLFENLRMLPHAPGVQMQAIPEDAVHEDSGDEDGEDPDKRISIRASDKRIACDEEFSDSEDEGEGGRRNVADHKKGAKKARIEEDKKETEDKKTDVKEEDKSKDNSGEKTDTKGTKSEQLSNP
T2 sequence (Q00987 whole entry, looked up): as the sequence (Q00987 whole entry, looked up) above
T2 sequence (Q13547 whole entry, looked up): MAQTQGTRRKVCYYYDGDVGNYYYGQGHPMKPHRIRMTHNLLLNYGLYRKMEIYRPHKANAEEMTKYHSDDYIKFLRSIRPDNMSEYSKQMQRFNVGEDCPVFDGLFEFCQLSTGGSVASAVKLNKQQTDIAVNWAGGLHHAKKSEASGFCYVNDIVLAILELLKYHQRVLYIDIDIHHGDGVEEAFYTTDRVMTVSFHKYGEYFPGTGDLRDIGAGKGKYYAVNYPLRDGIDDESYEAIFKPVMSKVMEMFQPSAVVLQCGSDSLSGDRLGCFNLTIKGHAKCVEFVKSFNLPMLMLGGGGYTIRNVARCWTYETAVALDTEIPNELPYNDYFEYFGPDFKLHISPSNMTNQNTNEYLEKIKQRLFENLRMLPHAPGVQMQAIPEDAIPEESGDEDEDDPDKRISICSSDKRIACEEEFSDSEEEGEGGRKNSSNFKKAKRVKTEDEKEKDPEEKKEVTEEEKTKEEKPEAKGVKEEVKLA
von Hippel-Lindau disease tumor suppressor/Histone deacetylase 3 (Homo sapiens), sequence (O15379 whole entry, looked up): as the sequence (O15379 whole entry) above
von Hippel-Lindau disease tumor suppressor/Histone deacetylase 3 (Homo sapiens), sequence (P40337 whole entry, looked up): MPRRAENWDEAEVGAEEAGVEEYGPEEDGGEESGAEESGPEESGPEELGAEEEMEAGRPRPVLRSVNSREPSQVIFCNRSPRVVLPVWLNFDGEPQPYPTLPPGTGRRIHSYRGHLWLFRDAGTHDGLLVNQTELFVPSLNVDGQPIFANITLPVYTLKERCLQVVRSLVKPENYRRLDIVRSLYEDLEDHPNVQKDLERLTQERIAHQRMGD
von Hippel-Lindau disease tumor suppressor/Histone deacetylase 1 (Homo sapiens), sequence (P40337 whole entry, looked up): as above
von Hippel-Lindau disease tumor suppressor/Histone deacetylase 1 (Homo sapiens), sequence (Q13547 whole entry, looked up): as the sequence (Q13547 whole entry, looked up) above
von Hippel-Lindau disease tumor suppressor/Histone deacetylase 2 (Homo sapiens), sequence (P40337 whole entry, looked up): as the sequence (P40337 whole entry, looked up) above
von Hippel-Lindau disease tumor suppressor/Histone deacetylase 2 (Homo sapiens), sequence (Q92769 whole entry, looked up): as the sequence (Q92769 whole entry, looked up) above

Turning to `COc1cc(C(=O)NCCOCCOCCOCCC(=O)Nc2ccc(C(=O)Nc3ccccc3N)cc2)ccc1NC(=O)[C@@H]1N[C@@H](CC(C)(C)C)[C@](C#N)(c2ccc(Cl)cc2F)[C@H]1c1cccc(Cl)c1F`, the Activity in assay [1] was found to be 84%; in assay [2] it was 91%; in assay [3] it was 85%; in assay [4], 122%; in assay [5], 128%; in assay [7], 112%. The Activity in assay [8] amounted to 102%; in assay [9], 65%; in [10], 94%. Moreover, in the assay with HCT-116 [6], the outcome was inactive.
In the case of `COc1cc(C(=O)NCCCCCCCCCCCC(=O)Nc2ccc(C(=O)Nc3ccccc3N)cc2)ccc1NC(=O)[C@@H]1N[C@@H](CC(C)(C)C)[C@](C#N)(c2ccc(Cl)cc2F)[C@H]1c1cccc(Cl)c1F`, the Activity in [1] was determined as 103%; in assay [2] it was 98%; in assay [3], 103%; in [4], 118%; in [5] it was 102%; in assay [7], 101%. Also, the Activity came to 100% in assay [8], 109% in [9] and 101% in assay [10].
`COc1cc(C(=O)NCCCCCCCC(=O)Nc2ccc(C(=O)Nc3ccccc3N)cc2)ccc1NC(=O)[C@@H]1N[C@@H](CC(C)(C)C)[C@](C#N)(c2ccc(Cl)cc2F)[C@H]1c1cccc(Cl)c1F`: the Activity was determined as 100% in assay [1]; 93% in assay [2]; 88% in assay [3]; 109% in assay [4]; 114% in [5]; 114% in assay [7]. Also, the figures for the Activity in assay [8], in [9] and in assay [10] were 100%, 101% and 101%, respectively.
On to `Cc1ncsc1-c1ccc(CNC(=O)[C@@H]2C[C@@H](O)CN2C(=O)[C@@H](NC(=O)CCCCCCCCCCC(=O)Nc2ccc(C(=O)Nc3ccccc3N)cc2)C(C)(C)C)cc1`, for which the Activity in assay [11] was found to be 88%; in assay [12] it was 97%; in assay [13] it was 37%; in assay [14] it was 58%; in [16], 85%. Moreover, in the assay on HCT-116 [15], the result was Active.
With `COc1cc(C(=O)O)ccc1NC(=O)[C@@H]1N[C@@H](CC(C)(C)C)[C@](C#N)(c2ccc(Cl)cc2F)[C@H]1c1cccc(Cl)c1F`, the values for the Activity in assay [17] and in [18] were 110% and 101%, respectively.
For the compound `CC(=O)Nc1ccc(C(=O)Nc2ccccc2N)cc1` [TACEDINALINE], the Activity in assay [17] was determined as 122%; in [12], 109%; in [18], 138%; in assay [16], 81%. Besides, the IC50 in assay [19] is around 500 nM. In addition, the result with HCT-116 [15] was Active.
